Experimental data reported in ChEMBL document CHEMBL3526048, “In vitro metabolism of rivoglitazone, a novel peroxisome proliferator-activated receptor γ agonist, in rat, monkey, and human liver microsomes and freshly isolated hepatocytes” (Drug Metab Dispos, 2011).

Columns and labels:
[1] = Drug metabolism in rat hepatocytes assessed as formation of 2-amino-3-((1-carboxy-2-(4-((6-methoxy-1-methyl-1H-benzo[d]imidazol-2-yl)methoxy)phenyl)ethyl)disulfanyl)propanoic acid at 30 uM after 3 hrs by radio-HPLC/LC-MS/MS analysis; type: ADME, cell-based, Hepatocyte
[2] = Drug metabolism in human hepatocytes assessed as formation of 2-hydroxy-3-(4-((6-methoxy-1-methyl-1H-benzo[d]imidazol-2-yl)methoxy)phenyl)propanamide at 30 uM after 3 hrs by radio-HPLC/LC-MS/MS analysis in presence of NADPH-generating system and NADPH-generating system/SAM; type: ADME, cell-based, Hepatocyte
[3] = Drug metabolism in monkey hepatocytes assessed as formation of 3-(4-((6-methoxy-1-methyl-1H-benzo[d]imidazol-2-yl)methoxy)phenyl)-2-(methylsulfinyl)propanamide at 30 uM after 3 hrs by radio-HPLC/LC-MS/MS analysis in presence of NADPH-generating system/SAM; conditions: cynomolgus monkey
[4] = Drug metabolism in rat hepatocytes assessed as formation of 3-(4-((6-methoxy-1-methyl-1H-benzo[d]imidazol-2-yl)methoxy)phenyl)-2-(methylsulfinyl)propanamide at 30 uM after 3 hrs by radio-HPLC/LC-MS/MS analysis in presence of NADPH-generating system/SAM; type: ADME, cell-based, Hepatocyte
[5] = molecular target: T1, UDP-glucuronosyltransferase 2B7 (Homo sapiens, UniProt P16662); assay: Activity of human UGT2B7 expressed in microsomes isolated from baculovirus infected insect cell assessed as enzyme-mediated 3-(4-((6-methoxy-1-methyl-1H-benzo[d]imidazol-2-yl)methoxy)phenyl)-2-(methylsulfinyl)propanamide formation at 20 uM after 4 hrs by radio-HPLC/LC-MS/MS analysis in presence of NADPH-generating system/SAM; type: ADME
T1 sequence (P16662 whole entry): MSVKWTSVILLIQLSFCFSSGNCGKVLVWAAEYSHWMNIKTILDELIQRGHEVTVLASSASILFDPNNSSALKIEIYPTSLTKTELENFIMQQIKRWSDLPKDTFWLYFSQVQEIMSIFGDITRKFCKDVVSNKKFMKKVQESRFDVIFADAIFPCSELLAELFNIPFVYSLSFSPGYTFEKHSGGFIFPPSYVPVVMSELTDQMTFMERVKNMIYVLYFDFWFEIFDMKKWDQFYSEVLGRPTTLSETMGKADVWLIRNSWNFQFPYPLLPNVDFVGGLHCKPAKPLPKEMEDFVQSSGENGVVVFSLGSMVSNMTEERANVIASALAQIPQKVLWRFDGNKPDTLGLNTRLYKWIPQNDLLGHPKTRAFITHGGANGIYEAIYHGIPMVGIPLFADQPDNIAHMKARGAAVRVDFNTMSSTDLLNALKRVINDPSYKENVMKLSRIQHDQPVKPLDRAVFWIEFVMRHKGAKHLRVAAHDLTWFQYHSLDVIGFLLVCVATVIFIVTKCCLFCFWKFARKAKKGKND

[6] = Drug metabolism in monkey hepatocytes assessed as formation of (2S,3S,4S,5R,6R)-3,4,5-trihydroxy-6-(5-(4-((6-methoxy-1-methyl-1H-benzo[d]imidazol-2-yl)methoxy)benzyl)-2,4-dioxothiazolidin-3-yl)tetrahydro-2H-pyran-2-carboxylic acid at 30 uM after 3 hrs by radio-HPLC/LC-MS/MS analysis; conditions: cynomolgus monkey
[7] = molecular target: Cytochrome P450 2C19 (Homo sapiens, UniProt P33261); assay: Activity of human CYP2C19 expressed in microsomes isolated from baculovirus infected insect cell assessed as enzyme-mediated 3-(4-((6-methoxy-1-methyl-1H-benzo[d]imidazol-2-yl)methoxy)phenyl)-2-(methylthio)propanamide formation at 20 uM after 2 hrs by radio-HPLC/LC-MS/MS analysis in presence of NADPH-generating system/SAM; type: ADME
Sequence of Cytochrome P450 2C19 (P33261 whole entry): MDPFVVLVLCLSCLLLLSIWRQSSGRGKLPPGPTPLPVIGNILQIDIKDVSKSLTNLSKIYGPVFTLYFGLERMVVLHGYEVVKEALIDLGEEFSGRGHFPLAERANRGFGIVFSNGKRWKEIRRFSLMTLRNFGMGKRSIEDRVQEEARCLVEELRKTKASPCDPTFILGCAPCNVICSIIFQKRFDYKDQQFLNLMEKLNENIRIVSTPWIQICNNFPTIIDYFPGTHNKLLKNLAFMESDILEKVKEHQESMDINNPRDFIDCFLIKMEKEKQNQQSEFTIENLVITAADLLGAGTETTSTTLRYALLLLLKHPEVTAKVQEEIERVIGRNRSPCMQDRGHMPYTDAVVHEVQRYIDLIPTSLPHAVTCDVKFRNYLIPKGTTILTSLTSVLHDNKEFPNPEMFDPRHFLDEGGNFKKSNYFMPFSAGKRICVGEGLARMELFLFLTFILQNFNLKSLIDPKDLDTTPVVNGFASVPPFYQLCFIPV

[8] = system: Liver microsome; assay: Drug metabolism in Sprague-Dawley rat liver microsomes assessed as formation of 2-amino-3-((1-carboxy-2-(4-((6-methoxy-1-methyl-1H-benzo[d]imidazol-2-yl)methoxy)phenyl)ethyl)disulfanyl)propanoic acid at 20 uM by radio-HPLC/LC-MS/MS analysis; type: ADME
[9] = Drug metabolism in monkey hepatocytes assessed as formation of 2-((4-((2,4-dioxothiazolidin-5-yl)methyl)phenoxy)methyl)-1-methyl-1H-benzo[d]imidazol-6-yl hydrogen sulfate at 30 uM after 3 hrs by radio-HPLC/LC-MS/MS analysis; conditions: cynomolgus monkey
[10] = molecular target: Cytochrome P450 2C9 (Homo sapiens, UniProt P11712); assay: Activity of human CYP2C9 expressed in microsomes isolated from baculovirus infected insect cell assessed as enzyme-mediated 2-amino-3-((1-carboxy-2-(4-((6-methoxy-1-methyl-1H-benzo[d]imidazol-2-yl)methoxy)phenyl)ethyl)disulfanyl)propanoic acid formation at 20 uM after 2 hrs by radio-HPLC/LC-MS/MS analysis; type: ADME
Sequence of Cytochrome P450 2C9 (P11712 whole entry): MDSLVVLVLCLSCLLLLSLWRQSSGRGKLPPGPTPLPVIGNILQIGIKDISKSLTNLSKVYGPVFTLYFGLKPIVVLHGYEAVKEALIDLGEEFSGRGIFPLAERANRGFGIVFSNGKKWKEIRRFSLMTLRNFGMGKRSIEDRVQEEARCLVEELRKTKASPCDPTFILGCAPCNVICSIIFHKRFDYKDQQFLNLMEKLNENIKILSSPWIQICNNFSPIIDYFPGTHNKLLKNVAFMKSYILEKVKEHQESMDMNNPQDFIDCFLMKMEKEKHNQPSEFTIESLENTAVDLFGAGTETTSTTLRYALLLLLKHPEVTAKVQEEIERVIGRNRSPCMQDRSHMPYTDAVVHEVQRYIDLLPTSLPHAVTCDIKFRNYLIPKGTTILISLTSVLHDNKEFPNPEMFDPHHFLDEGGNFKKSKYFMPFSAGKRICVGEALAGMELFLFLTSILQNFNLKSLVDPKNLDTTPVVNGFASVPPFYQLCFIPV
Summary of the method: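 Baculovirus-insect-cell microsomes expressing the human CYP (1 mg/ml protein) were incubated with [14C]rivoglitazone (20 μM) in 50 mM potassium phosphate (pH 7.4) or 100 mM Tris-HCl (pH 7.5) with an NADPH-generating system (2 mM NADP+, 20 mM glucose 6-phosphate, 2 units/ml G6PDH, 10 mM MgCl2) for 2 h at 37°C. Insect-cell control supersomes served as the control. Reactions were stopped with acetonitrile, and the concentrated supernatants were analysed by radio-HPLC, LC-MS and LC-MS/MS.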

[11] = Drug metabolism in rat hepatocytes assessed as formation of 3-(4-((6-methoxy-1-methyl-1H-benzo[d]imidazol-2-yl)methoxy)phenyl)-2-(methylthio)propanamide at 30 uM after 3 hrs by radio-HPLC/LC-MS/MS analysis in presence of NADPH-generating system/SAM; type: ADME, cell-based, Hepatocyte
[12] = molecular target: T2, Cytochrome P450 2C8 (Homo sapiens, UniProt P10632); assay: Activity of human CYP2C8 expressed in microsomes isolated from baculovirus infected insect cell assessed as enzyme-mediated 2-mercapto-3-(4-((6-methoxy-1-methyl-1H-benzo[d]imidazol-2-yl)methoxy)phenyl)propanamide formation at 20 uM after 2 hrs by radio-HPLC/LC-MS/MS analysis in presence of NADPH-generating system and NADPH-generating system/SAM; type: ADME
T2 sequence (P10632 whole entry): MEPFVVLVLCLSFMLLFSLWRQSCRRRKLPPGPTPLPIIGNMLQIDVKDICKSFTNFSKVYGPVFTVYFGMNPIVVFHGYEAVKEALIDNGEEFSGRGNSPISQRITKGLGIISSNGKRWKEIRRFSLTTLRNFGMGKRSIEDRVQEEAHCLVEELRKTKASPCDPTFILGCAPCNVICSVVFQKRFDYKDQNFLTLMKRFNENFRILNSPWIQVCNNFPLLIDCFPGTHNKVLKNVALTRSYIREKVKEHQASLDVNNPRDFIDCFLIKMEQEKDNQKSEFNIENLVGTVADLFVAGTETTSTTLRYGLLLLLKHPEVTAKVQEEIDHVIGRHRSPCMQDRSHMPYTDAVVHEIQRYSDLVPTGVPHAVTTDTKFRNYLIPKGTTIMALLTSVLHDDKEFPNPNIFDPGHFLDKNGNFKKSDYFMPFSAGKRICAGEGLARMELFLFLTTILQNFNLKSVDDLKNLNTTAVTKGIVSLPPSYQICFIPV
Summary of the method: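 Baculovirus/insect-cell microsomes expressing single human CYPs, 1 mg/ml protein, with 50 mM potassium phosphate (pH 7.4) or 100 mM Tris-HCl (pH 7.5). NADPH-generating system: 2 mM NADP⁺, 20 mM glucose 6-phosphate, 2 units/ml G6PDH, 10 mM MgCl₂. [¹⁴C]rivoglitazone at 20 μM, 2 h at 37°C with shaking. Control used insect-cell control supersomes. Stopped with acetonitrile; supernatant concentrated under nitrogen; metabolites analysed by radio-HPLC, LC-MS and LC-MS/MS.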

Structure (SMILES): COc1ccc2nc(COc3ccc(C[14CH]4SC(=O)NC4=O)cc3)n(C)c2c1.Cl (racemic)
- Drug metabolism [1]: metabolite_not_detected
- Drug metabolism [2]: metabolite_not_detected
- Drug metabolism [3]: metabolite_not_detected
- Drug metabolism [4]: metabolite_detected
- Drug metabolism [5]: metabolite_not_detected
- Drug metabolism [6]: metabolite_detected
- Drug metabolism [7]: metabolite_not_detected
- Drug metabolism [8]: metabolite_not_detected
- Drug metabolism [9]: metabolite_detected
- Drug metabolism [10]: metabolite_not_detected
- Drug metabolism [11]: metabolite_detected
- Drug metabolism [12]: metabolite_detected
